Test results from PubChem BioAssay AID624020 (Broad Institute, 2012).
Active and inactive are the calls of the source.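 Rule for the calls: active = fitted curve reaching 35% inhibition at both 405 and 600 nm absorbance, in duplicate, within twice the top valid dose; inactive = the rest, including signal rising instead of falling.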

System: not listed separately
Assay: P. aeruginosa growth delay under iron chelation, dose response, pyoverdine/PvdQ inhibitor project, absorbance 405 nm, dry powder, set 3 (AID 624020)
Details: P. aeruginosa growth + EDDHA, pyoverdine absorbance 405 nm; at 50 µM (top of the series)
Method in brief: (§1)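 Assay system: P. aeruginosa ATCC 15692; quantity: final bacterial OD600 0.0000005; buffer or medium: succinate M9 medium, pH 7.0, with 2 µM iron chelator EDDHA; technique: absorbance at 405 nm reflecting pyoverdine production; timing: Bacteria-compound culture for 24–30 h at 37 °C, humidified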

Question: With `CCCCC(C#N)c1ccc(F)cc1` (centres undefined) as the compound, how does the activity change, negative = inhibition read?
Answer: 8.04% (inactive)

Question: With `N#CC(c1ccc(C(F)(F)F)cc1)c1cccc(Cl)n1` (centres undefined) as the compound, how does the activity change, negative = inhibition read?
Answer: 17.5% (inactive)

Question: With `CCCCC(C#N)c1ccc(Cl)cc1F` (centres undefined) as the compound, how does the activity change, negative = inhibition read?
Answer: 15.6% (inactive)

Question: Which activity change, negative = inhibition does the source give for `CCCC(C#N)c1ccc(Cl)cc1` (centres undefined) here?
Answer: -9% (inactive)

Question: With `N#CC(c1cccc(Cl)n1)c1ccc(Cl)cc1Cl` (centres undefined) as the compound, how does the activity change, negative = inhibition read?
Answer: 0.286% (inactive)

Question: For `N#CC(c1cccc(Cl)n1)c1ccccc1OC(F)(F)F` (centres undefined), which activity change, negative = inhibition is on record?
Answer: -0.322% (inactive)

Question: For `N#CC(c1ccc(Cl)cc1)c1ccc(Cl)cn1` (centres undefined), which activity change, negative = inhibition is on record?
Answer: -3.9% (inactive)

Question: For `N#CC(c1cccc(C(F)(F)F)n1)c1ccccc1OC(F)(F)F` (centres undefined), which activity change, negative = inhibition is on record?
Answer: 7.17% (inactive)

Question: Which activity change, negative = inhibition does the source give for `N#CC(c1ccc(Cl)cc1)c1ccc(C(F)(F)F)c(Cl)n1` (centres undefined) here?
Answer: -1.44% (inactive)

Question: With `CCCCC(C#N)c1ccc(Cl)cc1` (centres undefined) as the compound, how does the activity change, negative = inhibition read?
Answer: -10.7% (inactive)

Question: For `N#Cc1cccc(C(C#N)c2ccc(Cl)cc2F)n1` (centres undefined), which activity change, negative = inhibition is on record?
Answer: 7.99% (inactive)

Question: Which activity change, negative = inhibition does the source give for `N#CC(c1cccc(C(F)(F)F)n1)c1ccc(Cl)cc1F` (centres undefined) here?
Answer: -4.42% (inactive)

Question: With `CCCCC(C#N)c1ccccc1OC(F)(F)F` (centres undefined) as the compound, how does the activity change, negative = inhibition read?
Answer: -1.21% (inactive)

Question: For `N#CC(c1ccc(C(F)(F)F)cc1)c1cccc(C(F)(F)F)n1` (centres undefined), which activity change, negative = inhibition is on record?
Answer: 20.5% (inactive)

Question: With `N#Cc1ccc(C(C#N)c2ccc(Cl)cc2Cl)nc1` (centres undefined) as the compound, how does the activity change, negative = inhibition read?
Answer: 4.54% (inactive)

Question: With `N#Cc1ccc(C(C#N)c2ccc(Cl)cc2)nc1` (centres undefined) as the compound, how does the activity change, negative = inhibition read?
Answer: 5.84% (inactive)

Question: Which activity change, negative = inhibition does the source give for `N#CC(c1ccc(Cl)cc1)c1ccc(C(F)(F)F)cn1` (centres undefined) here?
Answer: 8.01% (inactive)

Question: For `N#CC(c1ccc(C(F)(F)F)cc1)c1ccc(C(F)(F)F)c(Cl)n1` (centres undefined), which activity change, negative = inhibition is on record?
Answer: 20.8% (inactive)

Question: Which activity change, negative = inhibition does the source give for `Cc1cccc(C(C#N)c2ccc(Cl)cc2)n1` (centres undefined) here?
Answer: 14% (inactive)

Question: Which activity change, negative = inhibition does the source give for `Cc1ccc(C(C#N)c2ccccc2OC(F)(F)F)nc1C#N` (centres undefined) here?
Answer: 9.74% (inactive)

Question: Which activity change, negative = inhibition does the source give for `N#CC(c1ccc(C(F)(F)F)c(Cl)n1)c1ccc(Cl)cc1F` (centres undefined) here?
Answer: 2.37% (inactive)

Question: Which activity change, negative = inhibition does the source give for `N#Cc1cccc(C(C#N)c2ccccc2OC(F)(F)F)n1` (centres undefined) here?
Answer: 4.22% (inactive)

Question: Which activity change, negative = inhibition does the source give for `CC(C)CC(C#N)c1ccc(Cl)cc1` (centres undefined) here?
Answer: 3.56% (inactive)

Question: Which activity change, negative = inhibition does the source give for `CCCCC(C#N)c1ccc(C(F)(F)F)cc1` (centres undefined) here?
Answer: 16.2% (inactive)

Question: With `N#Cc1cccc(C(C#N)c2ccc(Cl)cc2Cl)n1` (centres undefined) as the compound, how does the activity change, negative = inhibition read?
Answer: -0.74% (inactive)

Question: With `COc1cccc(C(C#N)c2ccc(F)cc2)n1` (centres undefined) as the compound, how does the activity change, negative = inhibition read?
Answer: 9.45% (inactive)

Question: With `N#CC(c1ccc(Cl)cc1Cl)c1ncccc1Cl` (centres undefined) as the compound, how does the activity change, negative = inhibition read?
Answer: 13% (inactive)

Question: With `N#CC(CC1CC1)c1ccc(Cl)cc1` (centres undefined) as the compound, how does the activity change, negative = inhibition read?
Answer: 3.25% (inactive)

Question: For `CC(C#N)(c1ccc(Cl)cc1)c1ccc(C(F)(F)F)cn1` (centres undefined), which activity change, negative = inhibition is on record?
Answer: 9.6% (inactive)

Question: For `Cc1ccc(C(C#N)c2ccc(F)cc2)nc1C#N` (centres undefined), which activity change, negative = inhibition is on record?
Answer: 4.87% (inactive)

Question: Which activity change, negative = inhibition does the source give for `N#Cc1cccc(C(C#N)c2ccc(Cl)cc2)n1` (centres undefined) here?
Answer: 3.83% (inactive)

Question: For `N#CC(c1ccc(C(F)(F)F)c(Cl)n1)c1ccccc1OC(F)(F)F` (centres undefined), which activity change, negative = inhibition is on record?
Answer: -1.95% (inactive)

Question: With `Cc1ccc(C(C#N)c2ccc(Cl)cc2)nc1C#N` (centres undefined) as the compound, how does the activity change, negative = inhibition read?
Answer: 5.29% (inactive)

Question: Which activity change, negative = inhibition does the source give for `CCCCC(C#N)c1ccc(Cl)cc1Cl` (centres undefined) here?
Answer: 14.9% (inactive)

Question: Which activity change, negative = inhibition does the source give for `Cc1ccc(C(C#N)c2ccc(Cl)cc2)nc1` (centres undefined) here?
Answer: 7.58% (inactive)

System: P. aeruginosa growth + EDDHA, pyoverdine absorbance 405 nm
Assay: as above
Details: not given
Method in brief: as §1

Question: Which AC35 does the source give for `N#CC(c1ccc(C(F)(F)F)c(Cl)n1)c1ccc(Cl)cc1Cl` (centres undefined) here?
Answer: > 50 µM (inactive)

Question: For `N#CC(c1ccc(Cl)cc1)c1cccc(Cl)n1` (centres undefined), which AC35 is on record?
Answer: 33.5 µM

Question: Which AC35 does the source give for `N#CC(c1ccc(F)cc1)c1cccc(C(F)(F)F)n1` (centres undefined) here?
Answer: 44.8 µM

Question: Which AC35 does the source give for `N#CC(c1ccc(Cl)cc1)c1cccc(C(F)(F)F)n1` (centres undefined) here?
Answer: 16.8 µM
